In publication PMC5668642 (Biochemistry and Biophysics Reports, 2015):

Assays:
GRP1-PH domain = target: T1, GRP1-PH domain (Mus musculus, UniProt O08967); experiment: Competitive surface plasmon resonance assay, PI; type: binding; conditions: for inhibition at 5 µM: read-out: Relative inhibitory activity (%), PI(3,4,5)P3/GRP1-PH
T1 sequence (O08967 264-380 limits assumed): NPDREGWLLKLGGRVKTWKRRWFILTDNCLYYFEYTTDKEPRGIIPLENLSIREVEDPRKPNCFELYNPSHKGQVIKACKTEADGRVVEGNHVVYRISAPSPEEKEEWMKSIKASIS
Outline: (§1)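 L1 chip, 25 °C, 20 mM HEPES pH 7.4, 0.16 M KCl, 30 µL/min. Active surface PC/PE/PS/PIP (57:20:20:3): PI(4,5)P2 for rat PLCδ1-PH (1-131), PI(3,4,5)P3 for human AKT1-PH (1-121) and mouse GRP1-PH (1-127), PI(3,4)P2 for human TAPP1-PH (180-305). BSA-blocked PC/PE/PS reference. Domain (500 nM) preincubated 30 min with compound (0–20 or 0–200 µM). % inhibition from RU at 180 s; IC50 by Langmuir fit; triplicates.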

PLCδ1-PH domain [1] = target: T2, PLCδ1-PH domain (Rattus norvegicus, UniProt P10688); experiment: Liposome pull-down assay, PI; type: binding; conditions: protein 50 μM; compound 100 μM; PC/PE/PS/PI(4,5)P2 (57:20:20:3)
T2 sequence (P10688 1-131): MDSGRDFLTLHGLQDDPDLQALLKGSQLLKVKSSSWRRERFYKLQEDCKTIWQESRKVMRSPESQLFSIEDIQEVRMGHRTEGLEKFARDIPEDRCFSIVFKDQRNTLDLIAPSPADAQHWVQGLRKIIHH
Outline: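 Sucrose-loaded PC/PE/PS/PI(4,5)P₂ vesicles made by sonication and extrusion, pelleted at 100,000g, and resuspended in 20 mM Tris pH 7.4 with 100 mM KCl and 5 mM MgCl₂. Rat PLCδ1-PH domain incubated with vesicles (40 µg in 100 µL) for 30 min with 0.3 mg/mL BSA, with or without test compound; PC/PE/PS vesicles as control. Spun at 100,000g for 30 min at 4 °C; supernatant and pellet run on Coomassie-stained SDS-PAGE.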

AKT1-PH domain [2] = target: T3, AKT1-PH domain (Homo sapiens, UniProt P31749); experiment: Competitive surface plasmon resonance assay, PI; type: binding; conditions: for inhibition at 5 µM: read-out: Relative inhibitory activity (%), PI(3,4,5)P3/AKT1-PH
Outline: as §1

AKT1-PH domain [3] = target: T3, AKT1-PH domain; experiment: Isothermal titration calorimetry, AKT1-PH domain; type: binding; conditions: 25 °C
Outline: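 Human AKT1-PH domain (residues 1–121, E. coli BL21-DE3) in the sample cell at 25 °C, 500 rpm. Titrated with 20 × 2 µL injections of test compound (2 mM) at 2.0 min intervals. ΔG derived as ΔH − TΔS.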

PLCδ1-PH domain [4] = target: T2, PLCδ1-PH domain; experiment: Competitive protein-to-membrane FRET displacement assay; type: binding
Outline: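 Rat PLCδ1-PH (1-131) is prebound to excess PC/PE/PS/dPE/PI(4,5)P2 (56:20:20:1:3) vesicles (100 µM total lipid) in 20 mM Tris pH 7.4, 0.16 M NaCl, at room temperature. Compound is titrated 0–70 µM. Protein-to-membrane FRET is read at ex 280/em 505 nm, corrected for PC/PE/PS/dPE (59:20:20:1) vesicles, dilution and dPE background. Apparent KI comes from a nonlinear least-squares fit.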

TAPP1-PH domain = TAPP1-PH domain (Homo sapiens, UniProt Q9HB21); experiment: Competitive surface plasmon resonance assay, PI; type: binding; conditions: for inhibition at 5 µM: read-out: Relative inhibitory activity (%), PI(3,4)P2/TAPP1-PH
Outline: as §1

AKT1-PH domain [5] = target: T3, AKT1-PH domain; experiment: Liposome pull-down assay, PI; type: binding; conditions: protein 50 μM; compound 100 μM; PC/PE/PS/PI(3,4,5)P3 (57:20:20:3)
Outline: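 Human AKT1-PH (1-121) is incubated 30 min with 40 µg sucrose-loaded, sonicated/extruded vesicles (± compound) in 20 mM Tris pH 7.4, 100 mM KCl, 5 mM MgCl2, 0.3 mg/mL BSA. Vesicles were pelleted beforehand at 100,000g, 4 °C. Bound and free protein are separated at 100,000g, 30 min, 4 °C. Supernatant and pellet are run on Coomassie-stained SDS-PAGE.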

PLCδ1-PH domain [6] = target: T2, PLCδ1-PH domain; experiment: Isothermal titration calorimetry, PLCδ1-PH domain; type: binding; conditions: 25 °C; 20 mM HEPES pH 7.4, 0.16 M KCl
Outline: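 Rat PLCδ1-PH domain (residues 1–131, E. coli BL21-DE3) at 200 μM, dialysed into 20 mM HEPES pH 7.4 with 0.16 M KCl. Titrated at 25 °C, 500 rpm, with 20 × 2 µL injections at 2.0 min intervals of test compound (2 mM) dissolved in the final dialysate. ΔG derived as ΔH − TΔS.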

PLCδ1-PH domain [7] = target: T2, PLCδ1-PH domain; experiment: Competitive surface plasmon resonance assay, PI; type: binding; conditions: for inhibition at 5 µM: pH 7.4, read-out: Relative inhibitory activity (%), PI(4,5)P2/PLCδ1-PH
Outline: as §1

[8] = system: GFP-tagged PLCδ1-PH domain in A549 cells; experiment: Cellular translocation of GFP-tagged PLCδ1-PH domain; type: cell-based, Human; conditions: 0–100 μM, 30 min
Outline: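 A549 cells grown on coverslips in RPMI-1640 with 10% heat-inactivated FBS and penicillin/streptomycin at 37 °C, 5% CO₂. Transfected 24 h after seeding with GFP-PLCδ1-PH using polyethylenimine in Opti-MEM, then returned to complete medium after 24 h. Cells washed into serum-free medium and exposed to test compound (5–100 µM; DMSO <5%) for 30 min. PBS-washed, fixed in 4% paraformaldehyde for 15 min, and imaged by confocal at 488 nm excitation.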

PLCδ1-PH domain [9] = target: T2, PLCδ1-PH domain; experiment: Circular dichroism of PLCδ1-PH domain with compounds; conditions: PLCδ1-PH 1 μM; 10 mM phosphate, 10 mM NaCl, pH 7.2
Outline: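 Rat PLCδ1-PH domain (residues 1-131, expressed in E. coli BL21-DE3) is scanned by far-UV CD from 190 to 245 nm, alone and with test compounds present.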

T3 sequence (P31749 1-121): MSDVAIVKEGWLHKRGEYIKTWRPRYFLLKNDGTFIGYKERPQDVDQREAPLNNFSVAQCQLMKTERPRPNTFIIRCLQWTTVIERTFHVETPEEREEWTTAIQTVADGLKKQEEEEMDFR
Chain of TAPP1-PH domain (Q9HB21 180-305): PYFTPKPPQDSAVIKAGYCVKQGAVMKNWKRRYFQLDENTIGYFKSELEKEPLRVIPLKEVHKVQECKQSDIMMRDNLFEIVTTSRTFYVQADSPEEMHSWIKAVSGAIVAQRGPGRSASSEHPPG

| Structure (SMILES) | IC50 (GRP1-PH domain) [nM] | inhibition at 5 µM (GRP1-PH domain) [%] | Inhibition of PLCδ1-PH domain binding to PI(4,5)P2 containing liposomes (SDS-PAGE) (PLCδ1-PH domain [1]) | IC50 (AKT1-PH domain [2]) [nM] | inhibition at 5 µM (AKT1-PH domain [2]) [%] | ITC titration behaviour with AKT1-PH domain (AKT1-PH domain [3]) | Ki (PLCδ1-PH domain [4]) [nM] | IC50 (TAPP1-PH domain) [nM] | inhibition at 5 µM (TAPP1-PH domain) [%] | Inhibition of PI(3,4,5)P3/AKT1-PH domain interaction (SDS-PAGE) (AKT1-PH domain [5]) | ITC titration behaviour with PLCδ1-PH domain (PLCδ1-PH domain [6]) | IC50 (PLCδ1-PH domain [7]) [nM] | inhibition at 5 µM (PLCδ1-PH domain [7]) [%] | Displacement of PLCδ1-PH domain from plasma membrane (confocal images) [8] | Change in secondary structural pattern of PLCδ1-PH domain (far UV-CD) (PLCδ1-PH domain [9]) | Effect on PLCδ1-PH domain binding to PC/PE/PS/PI(4,5)P2 liposome (PLCδ1-PH domain [7]; competitive SPR, negative control, data not shown) |
| --- | --- | --- | --- | --- | --- | --- | --- | --- | --- | --- | --- | --- | --- | --- | --- | --- |
| O=[N+]([O-])c1ccc(Cn2cc(CO)nn2)cc1 [CIP-1] | 145 ± 11 | 56 ± 3 | not that efficient in displacing the PLCδ1-PH domain | 175 ± 21 | 44 ± 2 | exothermic reaction with two-step binding mechanism | 60400 | 647 ± 33 | 18 ± 2 | more strongly than compound CIP-4 | exothermic reaction with one-step binding mechanism | 113 ± 7 | 83 ± 4 | extent of displacement of PLCδ1-PH domain from PM is lowered | almost no change |  |
| Cn1cc(CO)nn1 [(1-methyl-1H-1,2,3-triazol-4-yl)methanol, reference compound] |  |  |  |  |  |  |  |  |  |  |  |  |  |  |  | did not affect |
| OCc1cn(Cc2ccccc2)nn1 [CIP-2] | 216 ± 9 | 58 ± 5 |  | 315 ± 32 | 55 ± 2 |  |  | 106 ± 8 | 41 ± 4 |  |  | 159 ± 11 | 62 ± 3 |  |  |  |
| CCOC(=O)Cn1cc(CO)nn1 [CIP-3] |  |  |  |  | 4 ± 1 |  |  |  |  |  |  |  |  |  |  |  |
